# Assay results collected from several papers.
# Protocols differ between the studies behind these lines.
# Target: Cytoplasmic tyrosine-protein kinase BMX (BMX, Homo sapiens, UniProt P51813)
# Sequence (P51813 1-675, as in one of the studies): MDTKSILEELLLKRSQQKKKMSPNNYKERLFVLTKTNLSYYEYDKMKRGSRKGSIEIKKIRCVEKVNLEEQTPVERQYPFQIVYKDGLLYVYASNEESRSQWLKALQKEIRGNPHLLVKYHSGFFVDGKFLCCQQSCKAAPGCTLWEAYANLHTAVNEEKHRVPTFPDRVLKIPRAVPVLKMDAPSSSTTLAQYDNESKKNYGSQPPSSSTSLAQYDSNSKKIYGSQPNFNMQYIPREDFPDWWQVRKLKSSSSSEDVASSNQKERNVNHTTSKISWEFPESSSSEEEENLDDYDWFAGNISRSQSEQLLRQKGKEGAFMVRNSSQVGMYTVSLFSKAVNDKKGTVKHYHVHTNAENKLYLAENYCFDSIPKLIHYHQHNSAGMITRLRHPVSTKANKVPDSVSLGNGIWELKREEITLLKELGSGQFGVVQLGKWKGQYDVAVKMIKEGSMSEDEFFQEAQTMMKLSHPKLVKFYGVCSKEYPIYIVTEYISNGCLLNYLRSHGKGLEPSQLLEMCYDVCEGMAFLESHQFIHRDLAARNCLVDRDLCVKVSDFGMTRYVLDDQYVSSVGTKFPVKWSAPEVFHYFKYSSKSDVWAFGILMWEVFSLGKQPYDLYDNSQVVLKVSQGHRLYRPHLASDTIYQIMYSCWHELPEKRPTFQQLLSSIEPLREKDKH
SMILES,assay,conditions,remaining binding [%]
O=C(N1CCS(=O)(=O)CC1)N1C[C@H](c2ccc(OC(F)(F)F)cc2)C[C@H](c2nc(C3CC3)no2)C1,"cell-free assay, competition with immobilised ligand",1 µM,100
C[C@@H]1CCN(c2nccc(-c3cnn4ncccc34)n2)C1,binding,1 µM,100
COc1cnc(Nc2cccc(S(N)(=O)=O)c2)nc1N1CCN(c2ccccc2)C(=O)C1,"binding, competition with immobilised ligand",1 µM,100
c1cncc(-c2cccc(Nc3nccc(NC4CCCCC4)n3)c2)c1,"binding, competition with immobilised ligand",10 µM,82
CNC(=O)[C@@H]1CC[C@@H](n2c(-c3ccc4cnccc4c3)nc3ccc(C(=O)NCc4cccc(C(N)=O)c4)cc32)C1,"binding, competition with immobilised ligand",1 µM,100
F[C@@H]1CCN(c2nccc(-c3cnn4ncccc34)n2)C1,binding,1 µM,83
CCCOc1ccc([C@H]2[C@H](C(=O)O)[C@@H](c3ccc4c(c3)OCO4)CN2CC(=O)Nc2c(CC)cccc2CC)cc1,"cell-free assay, competition with immobilised ligand",1 µM,100
c1cnn2ncc(-c3ccnc(N4CCC45COC5)n3)c2c1,binding,1 µM,90
CCC(=N\O)/C(C)=C/c1ccc(F)cc1,"cell-free assay, competition with immobilised ligand",1 µM,83
O=C(c1ccc(Nc2nccc(-c3cc4ccccc4s3)n2)cc1)N1CCC(N2CCCC2)CC1,"binding, competition with immobilised ligand",1 µM,91
CCN1CCN(Cc2ccc(C(=O)Nc3ccc(C)c(Oc4ccc5c(c4)CC(=O)N5)c3)cc2C(F)(F)F)CC1,"binding, competition with immobilised ligand",1 µM,88
C[C@@H](c1cccc(C#N)c1)n1cc(Cl)cc(C(N)=O)c1=N,"cell-free assay, competition with immobilised ligand",1 µM,95
COc1ccnn2ncc(-c3ccnc(N(C)C)n3)c12,binding,1 µM,100
Cc1cc(-n2nc(Cc3cc(F)cc(C(F)(F)F)c3)nc2C)ccc1C(N)=O,"cell-free assay, competition with immobilised ligand",1 µM,100
FC(F)(F)Oc1cccc(-c2cnc3ccc(-c4ccncc4)nn23)c1,"cell-free assay, competition with immobilised ligand",5 µM,86
O=C(NCCCN1CCOCC1)c1ccc(Nc2ncc(Cl)c(-c3ccc(Cl)s3)n2)cc1,"binding, competition with immobilised ligand",1 µM,89
CO[C@@H](C)c1c(Nc2ccc([C@H](N(C)C(=O)C3CCS(=O)(=O)CC3)C(F)(F)F)cc2)cnc2cc(Cl)nn12,"cell-free assay, competition with immobilised ligand",1 µM,99
Cc1cnn2ncc(-c3ccnc(N(C)C)n3)c2c1,binding,1 µM,96
Cc1cnc(Nc2ccc(C(=O)N3CCC(N4CCCC4)CC3)cc2)nc1-c1cc2ccccc2s1,"binding, competition with immobilised ligand",1 µM,75
N[C@@H]1CCN(c2nccc(-c3cnn4ncccc34)n2)C1,binding,1 µM,97
O=C(NCC1CCOCC1)c1n[nH]cc1NC(=O)c1c(F)cccc1F,"binding, competition with immobilised ligand",1 µM,100
